An excerpt weighted towards active compounds, which were near 3.3% of everything screened.
PglD DTNB – PglD (C. jejuni) enzyme inhibition | purified PglD enzyme, DTNB colorimetric CoA detection | inhibition, % at 12.5 µM | 360,000 compounds, 0.098% hits; in the data active = inhibition above about 16%, passing the limit was not always enough
E-selectin induc – E-selectin induction on HUVECs. P16581. HUVEC E-selectin immunofluorescence imaging; normalized: neutral wells 0, TNF-alpha wells 100. activation, % at 7.58 µM. 260,000 compounds, 0.37% hits;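 active = mean E-selectin-positive cell signal at least 10% of the positive control, reached in at least 60% of replicates, without over 20% cell loss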
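Read-out: % PE-positive cells | Test system: HUVEC | Doses: One compound dose added by pin transfer | Buffer or medium: EGM-2 over gelatin coat | Signal: Immunofluorescence imaging | Benchmarks: TNF-alpha, DMSO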
Xi reactivation – reactivates the inactive X chromosome in mouse fibroblasts | XiGFP mouse fibroblasts, % GFP-positive cells imaging, 3 d; cells co-treated with 5-aza-dC sensitizer; scaled so ellipticine positive control = 100% | activation, % at 7.58 µM | 360,000 compounds, 0.055% hits | AID 743238;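 active = mean normalized replicate activation at least 10% and every replicate at or above 10%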;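 note: 0% = median of on-plate neutral control wells and 100% = ellipticine 6 µM median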
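Schedule: 3 d treatment, 15 min room-temperature fixation; system: 68-5-11 XiGFP fibroblast line; buffer or medium: DMEM plus 5-aza-dC sensitizer; control set: ellipticine 6 µM positive control; compound: one concentration, pinned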
C2C12 statin – suppressors of simvastatin-induced myotoxicity in C2C12 myotubes; ATP luminescence, 48 h; scaled: DMSO 0, geranylgeraniol control 100; rescue of ATP level, % at 7.49 µM; 330,000 compounds, 0.78% hits;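 active = mean ATP rescue above about 67%, or every replicate alone reaching that limit, limit read from the data, passing the limit was not always enough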;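 note: myotubes were challenged with 10 µM simvastatin during compound exposure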
DENV2 CPE – DENV2-induced cell death inhibition. 350,000 compounds, 1.7% hits. DENV2-infected cells, cytopathic effect rescue, plate reader. CPE inhibition, % at 9.99 µM; in the data active = CPE inhibition above about 20%, passing the limit was not always enough; tested in BHK-21 cells;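 note: 0% = median of neutral control wells and 100% = median of positive control wells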
FGF22 binding – shifts melting point of recombinant human FGF22 | Q9HCT0 | recombinant FGF22 thermal shift, SYPRO orange fluorescence; percent of sucrose octasulfate shift, DMSO zero | activity (Tm shift, normalised), % at 9.99 µM | 340,000 compounds, 1.5% hits;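 active = mean Tm shift, scaled 0 neutral to 100 positive control, at about 1.3% or above, every replicate too, limit read from the data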
Target sequence (Q9HCT0 whole entry, looked up): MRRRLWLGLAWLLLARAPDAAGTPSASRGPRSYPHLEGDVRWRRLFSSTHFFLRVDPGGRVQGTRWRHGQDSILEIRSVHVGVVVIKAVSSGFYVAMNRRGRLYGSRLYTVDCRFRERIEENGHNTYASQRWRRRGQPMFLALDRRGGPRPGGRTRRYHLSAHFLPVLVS
Numbers without * were called inactive; ? = inconclusive; nt = no result given.

SMILES	PglD DTNB	E-selectin induc	Xi reactivation	C2C12 statin	DENV2 CPE	FGF22 binding
C[C@@H]1CN([C@H](C)CO)C(=O)c2cccc(NC(=O)C3CCOCC3)c2O[C@@H]1CN(C)Cc1ccc(Oc2ccccc2)cc1	9	380*	0	9	3	0
O=C(Cc1c[nH]c2ccccc12)NCc1ccco1	nt	nt	0	nt	9	43*
Cc1ccc(Cn2nc3c4cc(F)ccc4n(Cc4ccc(F)cc4)cc-3c2=O)cc1	1	0	0	7	-1	0
COc1ccc2cc(C(c3nnnn3CC3CCCO3)N3CCOCC3)c(=O)[nH]c2c1 (stereo not given)	2	nt	nt	2	nt	nt
COc1ccc(N2C(=O)C(CC(=O)Nc3ccccc3)N(CCc3ccc(OC)c(OC)c3)C2=O)cc1 (stereo not given)	nt	nt	0	8	-5	44*
CO[C@@H]1CN(C)C(=O)c2ccc(NC(=O)C3CCOCC3)cc2OC[C@@H](C)N(Cc2nccs2)C[C@@H]1C	nt	0	1	-8	nt	nt
Cc1csc2ncc(C(=O)Nc3cccc(C(F)(F)F)c3)c(=O)n12	1	-1	0	107*	-7	0
COCCNc1nc(NCc2cccc(OC)c2)c2sccc2n1	-3	1	0	-2	-4	0
Cc1ccc(O)c(CNc2ccccn2)c1	-2	nt	nt	112*	nt	nt
COc1ccc(C#Cc2cnc3c(c2)C(=O)N([C@H](C)CO)C[C@@H](C)[C@@H](CN(C)C(=O)Nc2cccc(OC)c2)O3)cc1	nt	0	0	49	nt	nt
Cc1cccc(N2CCN(C(C(=O)NCc3ccccc3)c3ccc(F)cc3)CC2)c1C (stereo not given)	nt	0	0	nt	59*	0
C[C@@H]1CCCCO[C@@H](CN(C)Cc2ccc(C(F)(F)F)cc2)[C@@H](C)CN([C@H](C)CO)C(=O)c2cc(NC(=O)C3CCCCC3)ccc2O1	-4	0	0	nt	31*	0
COC(=O)C[C@@H]1CC[C@H]2[C@H](COc3ccc(NC(=O)c4cnccn4)cc3C(=O)N2C)O1	3	0	0	0	-12	0
CC(C)C(=O)Nc1ccc2c(c1)C(=O)N(C)[C@@H]1CC[C@H](CC(=O)N[C@@H](C)c3ccccc3)O[C@H]1CO2	-2	0	0	-17	1	0
C[C@@H]1CN([C@H](C)CO)C(=O)c2cc(-c3ccccc3)cnc2O[C@@H]1CN(C)CC1CC1	0	0	0	10	5	0
C[C@@H]1CN([C@H](C)CO)S(=O)(=O)c2ccc(-c3cccc(C#N)c3)cc2O[C@@H]1CN(C)C(=O)C1CC1	0	1	-1	-22	-20	0
CO[C@@H]1CN(C)C(=O)c2ccc(NC(=O)c3ccc4c(c3)OCO4)cc2OC[C@@H](C)N(CCC(F)(F)F)C[C@H]1C	4	0	0	15	1	-1
O=C(c1ccncc1)N1C[C@H]2[C@@H](c3ccccc31)[C@H](CO)N2C(=O)c1ccccc1F	2	0	0	-10	43*	1
C[C@@H]1CCCCO[C@@H](CN(C)C(=O)Cc2ccccc2)[C@H](C)CN([C@H](C)CO)C(=O)c2cc(NS(=O)(=O)c3cn(C)cn3)ccc2O1	2	1	0	42	-2	0
COc1ccc(NC(=O)N(C)C[C@H]2OCCCC[C@H](C)Oc3ccc(NS(C)(=O)=O)cc3C(=O)N([C@@H](C)CO)C[C@H]2C)cc1	5	0	0	nt	-6	-1
CC(c1ccon1)N(C)Cc1c(C(=O)N(C)Cc2ccccc2)nc2ccccn12 (stereo not given)	5	nt	0	-6	3	43*
CO[C@H]1CN(C)C(=O)c2ccc(NS(C)(=O)=O)cc2OC[C@@H](C)N(Cc2cncnc2)C[C@H]1C	-2	0	0	-3	0	0
O=C1c2cccc3c([N+](=O)[O-])ccc(c23)C(=O)N1c1ccc(Cl)cn1	-1	nt	nt	129*	nt	nt
C[C@@H]1CCCCO[C@@H](CN(C)C(=O)NC2CCCCC2)[C@@H](C)CN([C@@H](C)CO)C(=O)c2cc(NC(=O)CCC(F)(F)F)ccc2O1	2	0	-1	-16	-7	0
O=C1Cc2ccccc2C(=O)N1c1ccccc1	-5	nt	0	-2	?	42
SMILES	PglD DTNB	E-selectin induc	Xi reactivation	C2C12 statin	DENV2 CPE	FGF22 binding
O=C(c1cccc([N+](=O)[O-])c1)c1cc2ccccc2o1	nt	0	0	nt	46*	0
CCOc1cc(N2CCOCC2)c(OCC)cc1NC(=O)CN1C(=O)NC2(CCc3ccccc32)C1=O (stereo not given)	0	nt	nt	89*	nt	nt
O=Nc1c(-c2c(O)[nH]c3cc(Br)ccc23)[nH]c2ccccc12	4	66*	0	49	5	0
CCn1c(CNC(=O)c2ccco2)nnc1SCC(=O)c1ccc(OC)cc1	nt	0	0	-1	-3	43*
O=C(C[C@@H]1C=C[C@H](NS(=O)(=O)c2ccc(F)cc2)[C@@H](CO)O1)N1CCN(c2ccccc2)CC1	1	-1	1	-4	-1	0
C[C@@H]1CN([C@H](C)CO)C(=O)Cc2cc(NC(=O)NC3CCCCC3)ccc2O[C@@H]1CN(C)C(=O)NC1CCCCC1	7	0	0	-13	-3	0
Cc1ccc(SCC(=O)NNC(=O)c2cncc(Br)c2)cc1	0	0	0	-6	34*	0
CC(=O)c1ccc(-n2c(-c3cc(-c4ccco4)[nH]n3)n[nH]c2=S)cc1	-1	nt	nt	84*	nt	nt
CCCOc1ccc(C(=O)Nc2ccc(S(=O)(=O)N3C[C@@H]4C[C@@H](C3)c3cccc(=O)n3C4)cc2)cc1	-2	nt	nt	-33	31*	0
Cc1ccc(-c2ccc([C@H]3[C@@H](CO)N4CCCCN(C)C[C@H]34)cc2)cc1	4	-1	0	nt	27*	-1
O=C(C1=C[C@@H](c2ccc3c(c2)Cc2ccccc2-3)C[C@@H](OCCCCO)O1)N1CCCCC1	-3	nt	nt	nt	15	0
CO[C@H]1CN(C)C(=O)c2ccc(NS(=O)(=O)c3ccc(Oc4ccccc4)cc3)cc2OC[C@H](C)NC[C@H]1C	0	0	1	-5	22*	0
CN(C)/C=C1\N=C(c2cccnc2Oc2ccc(Cl)cc2)OC1=O	-3	1	0	115*	-3	0
COc1ccc(OCCn2c(NC(=O)c3ccco3)nc3ccccc32)cc1	5	nt	nt	5	nt	nt
N#Cc1c(N)n(C2OC(CO)C(O)C2O)c2ncnc(N)c12 (stereo not given)	nt	2	0	nt	6	43*
CNC[C@@H]1OCCCC[C@@H](C)Oc2ccc(NC(=O)c3ccncc3)cc2C(=O)N([C@H](C)CO)C[C@H]1C	2	nt	nt	28	-1	-1
CN(C)S(=O)(=O)c1cccc(C(=O)Nc2ccc(S(=O)(=O)N3CCCC3)cc2)c1	nt	3	0	nt	-2	44*
NCC[C@H]1CC[C@H](NC(=O)C2CC2)[C@H](CO)O1	nt	0	0	nt	-6	nt
CCC(=O)NCCCNc1nc2c(C)cccc2cc1C#N	nt	nt	0	nt	-3	43*
